CSC inhib = cancer stem cell inhibition; 300,000 tested, 1.1% active; cancer stem cell-like cells viability, luminescence; inhibition, % at 7.5 µM; in the data active = inhibition above about 75%; inconclusive = no clear call, values can overlap the other calls; tested in HMLE shEcad cells
SKKanGAS inh = inhibitors of SKKanGAS S. pyogenes growth in kanamycin (SK-promoter or general growth effect) | BacTiter-Glo, 6 h | inhibition, % at 7.5 µM | 300,000 tested, 1.3% active;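 active = mean replicate score, as percent of positive control median, at least 50; inconclusive = mean below 50 but one replicate at or above 50; inactive = mean and every replicate below 50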;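 also: strain carries kanamycin resistance gene driven by streptokinase promoter and grows in 40 µg/ml kanamycin; loss of luminescence reflects streptokinase promoter inhibition or plain growth inhibition; 0% = median of DMSO wells and 100% = positive control at its reference dose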
PfHsp90 yeast 2 = growth inhibition of yeast expressing Plasmodium Hsp90; S. cerevisiae expressing PfHsp90, BacTiter-Glo ATP, 48 h; yeast lacking PDR1 and PDR3 efflux regulators; inhibition, % at 9.4 µM; 310,000 tested, 0.32% active;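 active = every replicate shows inhibition above about 80%, whatever the replicate mean, limit read from the data; inconclusive = mean inhibition reaches the set limit but some replicate falls short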;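 also: 0% = DMSO neutral controls and 100% = 20 µM radicicol positive controls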
T cruzi inh = blocks replication of Trypanosoma cruzi | T. cruzi beta-gal in NIH3T3, luminescence, 90 h | inhibition, % (concentration not given with the values) | 300,000 tested, 1.4% active | AID 1885;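 active = mean inhibition across valid replicates above about 55%, limit read from the data; inconclusive = mean below that limit but half or more replicates reach it; inactive = mean below it, under half of replicates reach it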;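 also: signal also drops with host cell toxicity which is not excluded here; 0% = plate median of DMSO wells and 100% = zero luminescence signal; higher percent means less beta-gal luminescence so fewer parasites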
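Test system: β-gal T. cruzi (Tulahuen C4) inside NIH/3T3 cells / Quantity: 5,000 cells/well / Measured by: luminescence from GalScreen with 0.05% NP40, read after 60 min / Medium: DMEM plus 2% FBS / Measure: parasite load inhibition, % / Reagent: Tulahuen C4 trypomastigotes, 5000/well / Schedule: co-culture of at least 90 h after 3 h attachment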
Beta cell apopt = blocks beta cell apoptosis; INS-1E cytokine-induced death, ATP luminescence, 48 h; percent of positive-control rescue, neutral wells zero; protection from apoptosis, % (test concentration not listed); 300,000 tested, 0.8% active; AID 435005;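 active = Every replicate reaches about 75%, or at least half do and their mean reaches it too, limit read from the data; inconclusive = At least half of replicates reach the limit but their mean does not; inactive = Under half of replicates reach the limit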;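 also: 0% = cytokine-treated negative control wells and 100% = positive control rescue; higher means more ATP so stronger rescue from cytokine killing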
HIF activator = HIF pathway transcriptional activation; AID 1910; 300,000 tested, 0.32% active; U2OS HRE-luciferase reporter, luminescence; normalized: DMSO 0%, desferrioxamine 100%; activation, % at 7.5 µM (by protocol);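 active = mean activation of at least 10% of the iron chelator positive control signal, with at least half of replicates also reaching 10%; inconclusive = mean and replicate majority disagree about reaching 10%; inactive = mean and most replicates under 10%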
Starred values were filed as active, the others as inactive; ? = inconclusive; nt = no result shown. In the library only some 3.6% were active in any assay of this set; here they are far more common.

SMILES	CSC inhib	SKKanGAS inh	PfHsp90 yeast 2	T cruzi inh	Beta cell apopt	HIF activator
COc1ccc(OC)c(NC(=O)c2cc3n(n2)C(C(F)(F)F)CC(c2ccc4c(c2)OCO4)N3)c1 (centres undefined)	nt	30.7	-12.3	48.6	-9.2	-0.1
O=C(CN1CCc2ccccc2C1)Nc1ccccc1N1CCCCCC1	0.5	85.6*	-26.0	34.8	nt	-0.5
O=[N+]([O-])c1ccc(-c2nc(C(Cl)Cl)c3ccccc3n2)cc1	96.9*	-2.5	3.8	30.7	94.0*	0.8
C/C(=N\NC(=O)c1cc(-c2ccccc2C)nc2ccccc12)c1cccnc1	0.4	12.6	-7.0	18.3	35.8	0.0
C/C(=N\NC(=O)COc1ccccc1-c1ccccc1)c1ccc(O)cc1O	37.4	86.4*	-100.8	77.4*	80.8*	1.6
Cc1cc(CN2CCN(CCC#N)CC2)c(O)c(C2(C)CCCCC2)c1	-21.1	26.2	-5.3	54.9*	7.0	-0.1
O=C(CCn1ccnc1)Nc1ccc2ccccc2c1	4.0	0.2	12.4	75.1*	0.5	-0.6
CC1=NNC(=O)/C1=C\c1cn(-c2ccccc2)nc1-c1ccc(Cl)cc1	101.5*	65.9*	-0.5	47.5	107.0*	-3.7
O=C(/C=C/c1cn(-c2ccccc2)nc1-c1cccnc1)N1CCCCC1	-0.9	2.3	-52.4	20.4	8.6	0.7
Cc1nnc(SCC2=C(C(=O)O)N3C(=O)C(NC(=O)c4cccc(F)c4F)C3SC2)s1 (centres undefined)	nt	120.3*	-3.2	-10.4	-5.4	1.5
COc1ccc(NC(=O)c2cc(-c3cc(C)cc(C)c3O)n[nH]2)cc1Cl	99.3*	99.5*	nt	1.2	14.1	0.3
Cc1nc(SCC(=O)N2CCN(c3ccccn3)CC2)c(C#N)c(C)c1C	-5.0	nt	1.9	nt	-6.6	nt
Cc1nnsc1C(=O)NC1CCCc2c1cnn2-c1ccc(F)cc1F (centres undefined)	-0.3	3.5	2.3	-29.2	49.4	0.8
COc1ccc(-c2csc3ncnc(N4CCN(S(=O)(=O)c5ccc(C)c(C)c5)CC4)c23)cc1	-3.9	38.8	12.2	55.2*	12.2	-1.6
O=C(NNC(=S)Nc1ccccc1Cl)c1ccccc1Br	10.0	6.8	-8.1	-21.6	15.3	3.4
NC(=O)C1CCN(C(=O)c2ccc(Cl)c(S(=O)(=O)N3CCCCCC3)c2)CC1	1.9	nt	-5.7	nt	0.3	nt
O=C1C(Nc2ccc(O)cc2)=C/C(=N/S(=O)(=O)c2cccs2)c2ccccc21	nt	87.3*	-51.9	58.3*	nt	-7.6
COc1ccc(CNC(=O)CN(C(=O)CCC(=O)Nc2nccs2)c2ccccc2C)cc1	-10.2	26.6	10.9	6.6	-3.9	-0.1
CC1CN(CC(O)COc2ccc(C(C)C)cc2)CC(C)O1 (centres undefined)	43.9	-0.4	11.6	-5.7	-3.8	0.5
COC(=O)[C@@H]1C[C@]2(OC(=O)c3ccccc3)C=CC(=O)C[C@@H]2N1C(=O)OCc1ccccc1	75.6*	1.7	19.0	36.4	1.2	0.3
CC(=O)N1CCN(c2ccc(Oc3ccc([N+](=O)[O-])c(C(F)(F)F)c3)cc2)CC1	-3.5	-0.6	25.0	13.5	94.7*	0.8
Cc1cc(OCC(=O)NCCc2cccc(F)c2)c2c(C)cc(=O)oc2c1	-7.7	13.1	5.3	11.1	8.6	-0.1
O=C(CN1CCN(C(C(=O)Nc2cc(C(F)(F)F)ccc2Cl)c2ccccc2)CC1)NC1CC1 (centres undefined)	nt	nt	8.4	nt	nt	nt
CCOC(=O)C1=C(N)Oc2ccc3ccccc3c2C1c1ccc(O)cc1 (centres undefined)	46.1	?	0.1	25.2	2.1	-0.6
CC(C)c1ccc(N(C(=O)c2snc(C(N)=O)c2N)C(C(=O)NC2CCCC2)c2ccncc2)cc1 (centres undefined)	nt	7.0	-23.5	37.7	3.6	44.1*
SMILES	CSC inhib	SKKanGAS inh	PfHsp90 yeast 2	T cruzi inh	Beta cell apopt	HIF activator
Cc1[nH]n(-c2ccccc2)c(=O)c1N=Nc1ccccc1O	nt	67.6*	14.9	47.1	nt	4.9
CCOc1ccc(-c2csc(/C(C#N)=C\c3ccc(O)c([N+](=O)[O-])c3)n2)cc1	108.3*	101.4*	-21.5	8.7	73.6	0.0
Cc1ccccc1-n1c(SC(C)C(=O)NCC2CCCO2)nnc1-c1ccncc1 (centres undefined)	nt	nt	-16.3	nt	nt	nt
O=C(NCC1CCCN1S(=O)(=O)c1cccs1)c1cccc([N+](=O)[O-])c1 (centres undefined)	-0.9	1.1	-26.1	-1.0	0.6	0.8
COC(=O)c1ccc(CS(=O)(=O)c2ccc(C)cc2)o1	-12.4	-1.8	-0.1	-8.9	-2.6	1.3
c1ccc(CCCCc2ccncc2)cc1	nt	nt	-28.6	nt	nt	nt
CC1=C(C(=O)O)N2C(=O)C(NC(=O)c3c(F)cccc3F)C2SC1 (centres undefined)	nt	nt	-50.0	nt	nt	nt

Source: PubChem BioAssay (Broad Institute)
